Data taken from ChEMBL document CHEMBL1122725, “Luteinizing hormone-releasing hormone antagonists containing very hydrophobic amino acids” (1984).
Non-standard residues stand in square brackets, D forms with d. Residues, ends and D or L forms follow the SMILES beside them. dPhe(4-Cl) = N[C@H](Cc1ccc(Cl)cc1)C(=O)O; dPhe(4-F) = N[C@H](Cc1ccc(F)cc1)C(=O)O; d2Nal = N[C@H](Cc1ccc2ccccc2c1)C(=O)O

How the values were obtained:
Format in all cases: functional
Rattus norvegicus [1] = assay: Evaluation of antagonistic potency by rat anti-ovulatory assay when administered in 50% propylene glycol / 0.9% saline vehicle
Summary of the method: (§1)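 Rats with at least two normal 4-day estrous cycles (daily vaginal lavage cytology, at least 12 days) given the analogue subcutaneously in vehicle, 50% propylene glycol/0.9% saline or Mazola corn oil, at noon on proestrus or on diestrus II (24 h earlier). On expected estrus morning, oviducts examined for ovulated eggs. ED50 from percent ovulating versus log-dose, usually three or more dose groups, 10 animals per group.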

Rattus norvegicus [2] = species: Rattus norvegicus; assay: Duration of anti-ovulatory activity was measured at noon on diestrus II and the vehicle was 50% propylene glycol /0.9 % mazola corn oil; summary of the method: as §1
Rattus norvegicus [3] = species: Rattus norvegicus; assay: Duration of proestrus and the vehicle was 50% propylene glycol /0.9 % mazola corn oil; summary of the method: as §1
Rattus norvegicus [4] = assay: Evaluation of antagonistic potency by rat anti-ovulatory assay when administered in 50% propylene glycol / 0.9% mazola corn oil vehicle; summary of the method: as §1
Rattus norvegicus [5] = species: Rattus norvegicus; assay: Duration of anti-ovulatory activity was measured at noon on diestrus II and the vehicle was 50% propylene glycol /0.9 % saline; summary of the method: as §1

## CCNC(=O)[C@@H]1CCCN1C(=O)[C@H](CCCN=C(N)N)NC(=O)[C@H](CC(C)C)NC(=O)[C@@H](CCCN=C(N)N)NC(=O)[C@H](Cc1ccc(O)cc1)NC(=O)[C@H](CO)NC(=O)[C@@H](Cc1ccc2ccccc2c1)NC(=O)[C@@H](Cc1ccc(F)cc1)NC(=O)[C@@H]1CCCN1C(C)=O
Rattus norvegicus [1]
  ED50: 32 ug injection-1

## CC(=O)N1CCC[C@H]1C(=O)N[C@H](Cc1ccc(Cl)cc1)C(=O)N[C@H](Cc1ccccc1)C(=O)N[C@@H](CO)C(=O)N[C@@H](Cc1ccc(O)cc1)C(=O)N[C@H](Cc1ccc2ccccc2c1)C(=O)N[C@@H](CC(C)C)C(=O)N[C@@H](CCCN=C(N)N)C(=O)N1CCC[C@H]1C(=O)NCC(N)=O
Rattus norvegicus [1]
  ED50: 5.6 ug injection-1

## CC(=O)N[C@H](Cc1ccc(Cl)cc1)C(=O)N[C@H](Cc1ccc(Cl)cc1)C(=O)N[C@H](Cc1c[nH]c2ccccc12)C(=O)N[C@@H](CO)C(=O)N[C@@H](Cc1ccc(O)cc1)C(=O)N[C@H](CCCN=C(N)N)C(=O)N[C@@H](CC(C)C)C(=O)N[C@@H](CCCN=C(N)N)C(=O)N1CCC[C@H]1C(=O)N[C@H](C)C(N)=O (Ac-[dPhe(4-Cl)][dPhe(4-Cl)][dW]SY[dR]LRP[dA]-NH2)
Rattus norvegicus [2]
  ED50: 5 µg
Rattus norvegicus [3]
  ED50: 1.2 µg
Rattus norvegicus [1]
  ED50: 1.8 ug injection-1
Rattus norvegicus [4]
  ED50: 1.2 µg injection-1

## CC(=O)N[C@H](Cc1ccc2ccccc2c1)C(=O)N[C@H](Cc1ccc(F)cc1)C(=O)N[C@H](Cc1ccc2ccccc2c1)C(=O)N[C@@H](CO)C(=O)N[C@@H](Cc1ccc(O)cc1)C(=O)N[C@H](CCCN=C(N)N)C(=O)N[C@@H](CC(C)C)C(=O)N[C@@H](CCCN=C(N)N)C(=O)N1CCC[C@H]1C(=O)NCC(N)=O
Rattus norvegicus [1]
  ED50: 16 ug injection-1

## CC(=O)N[C@H](C(=O)N[C@H](Cc1ccc(F)cc1)C(=O)N[C@H](Cc1ccc2ccccc2c1)C(=O)N[C@@H](CO)C(=O)N[C@@H](Cc1ccc(O)cc1)C(=O)N[C@H](Cc1ccc2ccccc2c1)C(=O)N[C@@H](CC(C)C)C(=O)N[C@@H](CCCN=C(N)N)C(=O)N1CCC[C@H]1C(=O)NCC(N)=O)[C@@H](C)O
Rattus norvegicus [1]
  ED50: 7 ug injection-1
Rattus norvegicus [4]
  ED50: 4.5 ug injection-1

## CCNC(=O)[C@@H]1CCCN1C(=O)[C@H](CCCN=C(N)N)NC(=O)[C@H](CC(C)C)NC(=O)[C@@H](Cc1ccc2ccccc2c1)NC(=O)[C@H](Cc1ccc(O)cc1)NC(=O)[C@H](CO)NC(=O)[C@@H](Cc1ccc2ccccc2c1)NC(=O)[C@@H](Cc1ccc(F)cc1)NC(=O)[C@@H]1CCCN1C(C)=O
Rattus norvegicus [1]
  ED50: 3.4 ug injection-1

## CC(=O)N1CCC[C@H]1C(=O)N[C@H](Cc1ccc(F)cc1)C(=O)N[C@H](Cc1ccccc1)C(=O)N[C@@H](CO)C(=O)N[C@@H](Cc1ccc(O)cc1)C(=O)N[C@H](Cc1ccc2ccccc2c1)C(=O)N[C@@H](CC(C)C)C(=O)N[C@@H](CCCN=C(N)N)C(=O)N1CCC[C@H]1C(=O)NCC(N)=O
Rattus norvegicus [1]
  ED50: 12.2 ug injection-1

## CC(=O)N[C@H](Cc1ccc(Cl)cc1)C(=O)N[C@H](Cc1ccc(Cl)cc1)C(=O)N[C@H](Cc1ccc2ccccc2c1)C(=O)N[C@@H](CO)C(=O)N[C@@H](Cc1ccc(O)cc1)C(=O)N[C@H](Cc1ccc2ccccc2c1)C(=O)N[C@@H](CC(C)C)C(=O)N[C@@H](CCCN=C(N)N)C(=O)N1CCC[C@H]1C(=O)NCC(N)=O
Rattus norvegicus [1]
  ED50: 400 ug injection-1

## CC(=O)N1CCC[C@H]1C(=O)N[C@H](Cc1ccc(F)cc1)C(=O)N[C@H](Cc1ccc2ccccc2c1)C(=O)N[C@@H](CO)C(=O)N[C@@H](Cc1ccc(O)cc1)C(=O)N[C@H](Cc1ccc(N)cc1)C(=O)N[C@@H](CC(C)C)C(=O)N[C@@H](CCCN=C(N)N)C(=O)N1CCC[C@H]1C(=O)NCC(N)=O
Rattus norvegicus [1]
  ED50: 72 ug injection-1

## CC(=O)N[C@H](Cc1ccc2ccccc2c1)C(=O)N[C@H](Cc1ccc(F)cc1)C(=O)N[C@H](Cc1c[nH]c2ccccc12)C(=O)N[C@@H](CO)C(=O)N[C@@H](Cc1ccc(O)cc1)C(=O)N[C@H](CCCN=C(N)N)C(=O)N[C@@H](CC(C)C)C(=O)N[C@@H](CCCN=C(N)N)C(=O)N1CCC[C@H]1C(=O)NCC(N)=O (Ac-[d2Nal][dPhe(4-F)][dW]SY[dR]LRPG-NH2)
Rattus norvegicus [2]
  ED50: 9 µg
Rattus norvegicus [3]
  ED50: 1.1 µg
Rattus norvegicus [1]
  ED50: 2.4 ug injection-1

## CC(=O)N[C@H](Cc1ccccc1)C(=O)N[C@H](Cc1ccc(Cl)cc1)C(=O)N[C@H](Cc1c[nH]c2ccccc12)C(=O)N[C@@H](CO)C(=O)N[C@@H](Cc1ccc(O)cc1)C(=O)N[C@H](Cc1c[nH]c2ccccc12)C(=O)N[C@@H](CC(C)C)C(=O)N[C@@H](CCCN=C(N)N)C(=O)N1CCC[C@H]1C(=O)NCC(N)=O
Rattus norvegicus [1]
  ED50: 160 ug injection-1
Rattus norvegicus [4]
  ED50: 74 ug injection-1

## CC(=O)N[C@@H](CO)C(=O)N[C@H](Cc1ccc(F)cc1)C(=O)N[C@H](Cc1ccc2ccccc2c1)C(=O)N[C@@H](CO)C(=O)N[C@@H](Cc1ccc(O)cc1)C(=O)N[C@H](Cc1ccc2ccccc2c1)C(=O)N[C@@H](CC(C)C)C(=O)N[C@@H](CCCN=C(N)N)C(=O)N1CCC[C@H]1C(=O)NCC(N)=O
Rattus norvegicus [1]
  ED50: 4.3 ug injection-1
Rattus norvegicus [4]
  ED50: 1.4 ug injection-1

## CC(=O)N1CCC[C@H]1C(=O)N[C@H](Cc1ccc(F)cc1)C(=O)N[C@H](Cc1ccc2ccccc2c1)C(=O)N[C@@H](CO)C(=O)N[C@@H](Cc1ccc(O)cc1)C(=O)N[C@H](Cc1ccc2ccccc2c1)C(=O)N[C@@H](CC(C)C)C(=O)N[C@@H](CCCN=C(N)N)C(=O)N1CCC[C@H]1C(=O)NCC(N)=O (stereo in doubt; 7)
Rattus norvegicus [2]
  ED50: 140 µg
Rattus norvegicus [5]
  ED50: 35 ug injection-1
Rattus norvegicus [1]
  ED50: 2.2 ug injection-1
Rattus norvegicus [4]
  ED50: 4 µg

## CC(=O)N1CCC[C@H]1C(=O)N[C@H](Cc1ccc(Cl)cc1)C(=O)N[C@H](Cc1ccc2ccccc2c1)C(=O)N[C@@H](CO)C(=O)N[C@@H](Cc1ccc(O)cc1)C(=O)N[C@H](Cc1ccc2ccccc2c1)C(=O)N[C@@H](CC(C)C)C(=O)N[C@@H](CCCN=C(N)N)C(=O)N1CCC[C@H]1C(=O)NCC(N)=O
Rattus norvegicus [1]
  ED50: 4.8 ug injection-1
Rattus norvegicus [4]
  ED50: 3.6 ug injection-1

## CCNC(=O)[C@@H]1CCCN1C(=O)[C@H](CCCN=C(N)N)NC(=O)[C@H](CC(C)C)NC(=O)[C@@H](CCCN=C(N)N)NC(=O)[C@H](Cc1ccc(O)cc1)NC(=O)[C@H](CO)NC(=O)[C@@H](Cc1ccc2ccccc2c1)NC(=O)[C@@H](Cc1ccc(Cl)cc1)NC(=O)[C@@H]1CCCN1C(C)=O
Rattus norvegicus [1]
  ED50: 14 ug injection-1

## CC(C)C[C@H](NC(=O)[C@@H](Cc1ccc2ccccc2c1)NC(=O)[C@H](Cc1ccc(O)cc1)NC(=O)[C@H](CO)NC(=O)[C@@H](Cc1ccc2ccccc2c1)NC(=O)[C@@H](Cc1ccc(F)cc1)NC(=O)[C@H](COCc1ccccc1)NC(=O)OC(C)(C)C)C(=O)N[C@@H](CCCN=C(N)N)C(=O)N1CCC[C@H]1C(=O)NCC(N)=O
Rattus norvegicus [1]
  ED50: 400 ug injection-1

## CC(C)C[C@H](NC(=O)[C@@H](Cc1ccc2ccccc2c1)NC(=O)[C@H](Cc1ccc(O)cc1)NC(=O)[C@H](CO)NC(=O)[C@@H](Cc1ccc2ccccc2c1)NC(=O)[C@@H](Cc1ccc(F)cc1)NC(=O)[C@@H]1CCCN1C=O)C(=O)N[C@@H](CCCN=C(N)N)C(=O)N1CCC[C@H]1C(=O)NCC(N)=O
Rattus norvegicus [1]
  ED50: 3 ug injection-1
Rattus norvegicus [4]
  ED50: 4.4 ug injection-1
